The record followed here is publication PMC12324215 (bioRxiv, 2025).

For experiment [1], the system named is T. brucei brucei 449 (strain: Lister 427, bloodstream form). The experiment can be described thus: Trypanosome cell survival assay. Conditions: Trypanosoma brucei, 24 h, read-out: EC50 (24 h). The format is cell-based.
The target of experiment [2] is T1, Tpx WT/inhibitor complex (Trypanosoma brucei brucei, UniProt O77404).
T1 sequence (O77404 with tags, fused parts or gaps): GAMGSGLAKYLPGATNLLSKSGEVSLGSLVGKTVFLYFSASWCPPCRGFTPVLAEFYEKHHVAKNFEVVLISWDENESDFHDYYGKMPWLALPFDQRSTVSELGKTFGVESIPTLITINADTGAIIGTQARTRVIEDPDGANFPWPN
The experiment can be described thus: SEC-MALS of Tpx/inhibitor complexes. Type of experiment: binding, T. brucei. Conditions: SEC-MALS at 100 μM protein concentration. An outline of the steps:
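Covalent complexes were formed as for ITC (TCEP-reduced Tpx, 3-fold excess inhibitor, 30 min, 25 °C) and SEC-purified. 100 µM complex was run on Superdex 75 10/300 in 25 mM NaPi pH 7.5, 150 mM NaCl at 0.5 ml/min, room temperature. Molar mass came from multi-angle light scattering plus refractive index detection, using a Zimm model.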

The EC50 is the concentration needed to bring the measured effect to its halfway point. With `O=c1[nH]c(CCl)nc2scc(-c3ccc(C(F)(F)F)cc3)c12` [CtFT, 2-(Chloromethyl)-5-(4-(trifluoromethyl)phenyl)thieno[2,3-d]pyrimidin-4(3H)-one], in experiment [1], the EC50 came to 2200 ± 600 nM. Moreover, the “oligomeric state of Tpx/inhibitor complex” value in experiment [2] is “remained monomeric”.

On to `O=c1[nH]c(CCl)nc2scc(-c3ccccc3)c12` [CPT, 2-(Chloromethyl)-5-phenylthieno[2,3-d]pyrimidin-4(3H)-one], for which, in experiment [1], the EC50 came out at 600 ± 300 nM.
